Experimental data as given in ChEMBL document CHEMBL1932940, “Xanthohumol induces apoptosis in human malignant glioblastoma cells by increasing reactive oxygen species and activating MAPK pathways” (J Nat Prod, 2011).
Activity calls are given as the source filed them. The rule behind the calls is not given here.

What was measured:
U-87 MG [1] = assay: Induction of apoptosis in human U87MG cells at 50 uM after 48 hrs by propidium iodide staining based flow cytometric analysis; format: functional, cell-based; conditions: U-87MG ATCC
Summary of the method: (§1)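 Cells treated 1−50 μM for 24 or 48 h, washed in PBS, resuspended in 0.1% sodium citrate, 0.1% Triton X-100, 50 μg/mL propidium iodide, 30 min at 4 °C in dark. Nuclei analyzed by flow cytometry, DNA on log scale, debris gated out; percent hypodiploid (sub-G1) nuclei reported. Three experiments in triplicate.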

T98G [2] = assay: Induction of apoptosis in human T98G cells assessed as increase in ROS production at 20 uM measured every 5 mins for 5 to 120 mins by DCFH-DA staining-based flow cytometric analysis; format: functional, cell-based
Summary of the method: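 T98G incubated with 20 μM, with or without 5 mM NAC pretreatment, for 5−120 min or 24 h; washed, resuspended at 2 × 10^5 cells/mL in HBSS with 10 μM DCFH-DA, 20 min at 37 °C; DCF fluorescence read by flow cytometry (FL1), also viewed by fluorescence microscopy.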

T98G [3] = assay: Induction of apoptosis in human T98G cells assessed as increase in ROS production at 20 uM after 48 hrs by DCFH-DA staining-based flow cytometric analysis in presence of 5 mM NAC; format: functional, cell-based
U-87 MG [4] = assay: Induction of cell cycle arrest in human U87MG cells assessed as accumulation at S phase at 1 to 20 uM after 48 hrs by flow cytometric analysis; format: functional, cell-based; conditions: U-87MG ATCC
Summary of the method: (§2)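 2 × 10^5 cells per dish exposed 48 h (1−20 μM per legend); harvested, fixed in cold 70% ethanol at −20 °C, stained with propidium iodide plus RNase A (100 U/mL) 30 min at room temperature; percentage in G1, S, G2/M by flow cytometry. Three experiments in triplicate.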

U-87MG ATCC = assay: Anticancer activity against human U87MG cells assessed as decrease in cell viability at 50 uM after 48 hrs by MTT assay; format: functional, cell-based
Summary of the method: (§3)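 Cells (T98G, U87-MG, NHA; 3 × 10^4 per well) plated, next day exposed to serial dilutions (1−50 μM) for 48 h at 37 °C, 5% CO2. MTT (5 mg/mL) added for 3 h; crystals solubilized in 50% DMF/20% SDS pH 4.5; OD at 620 nm. Viability = % of DMSO (0.1% final) controls. Means ± SEM, three experiments in triplicate.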

T98G [5] = assay: Induction of apoptosis in human T98G cells assessed as increase in mitochondrial depolarization at 20 uM after 24 hrs by […] fluorescence analysis; format: functional
Summary of the method: (§4)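 T98G treated with 20 μM for 4−24 h (NAC 5 mM where stated), then loaded with 5 nM TMRE for 30 min at 37 °C; fluorescence by flow cytometry (FL-2); percentage of cells with depolarized mitochondria reported. Three experiments in triplicate (n = 3 for NAC set).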

T98G [6] = assay: Induction of cell cycle arrest in human T98G cells assessed as accumulation at G0/G1 phase at 1 to 20 uM after 48 hrs by flow cytometric analysis; format: functional, cell-based; summary of the method: as §2
T98G [7] = assay: Induction of apoptosis in human T98G cells assessed as increase in mitochondrial depolarization at 20 uM after 4 hrs by […] fluorescence analysis; format: functional, cell-based; summary of the method: as §4
T98G [8] = assay: Induction of apoptosis in human T98G cells assessed as decrease in mitochondrial depolarization at 20 uM after 24 hrs by […] fluorescence analysis in presence of 5 mM NAC; format: functional, cell-based; summary of the method: as §4
T98G [9] = assay: Induction of apoptosis in human T98G cells assessed as increase in ROS production at 20 uM after 48 hrs by DCFH-DA staining-based flow cytometric analysis in presence of 10 uM ascorbic acid; format: functional, cell-based
[10] = biological target: Mitogen-activated protein kinase; ERK1/ERK2 (Homo sapiens) (UniProt P27361+P28482); assay: Induction of Erk1/2 phosphorylation in human T98G cells at 20 uM measured after 24 hrs by Western blot analysis in presence of 5 mM of NAC; format: cell-based
Chain of Mitogen-activated protein kinase; ERK1/ERK2 (Homo sapiens) (P27361 whole entry, looked up): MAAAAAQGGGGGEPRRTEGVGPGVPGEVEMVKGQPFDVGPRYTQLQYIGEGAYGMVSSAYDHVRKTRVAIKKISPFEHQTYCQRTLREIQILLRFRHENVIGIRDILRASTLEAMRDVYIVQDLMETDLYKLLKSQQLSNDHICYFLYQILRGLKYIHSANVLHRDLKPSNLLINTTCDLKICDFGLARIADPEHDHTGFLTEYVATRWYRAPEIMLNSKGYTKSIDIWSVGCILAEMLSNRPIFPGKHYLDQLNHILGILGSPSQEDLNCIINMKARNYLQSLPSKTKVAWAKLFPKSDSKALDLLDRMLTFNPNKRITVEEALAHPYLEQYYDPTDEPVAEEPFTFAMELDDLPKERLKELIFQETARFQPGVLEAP
Chain of Mitogen-activated protein kinase; ERK1/ERK2 (Homo sapiens) (P28482 whole entry, looked up): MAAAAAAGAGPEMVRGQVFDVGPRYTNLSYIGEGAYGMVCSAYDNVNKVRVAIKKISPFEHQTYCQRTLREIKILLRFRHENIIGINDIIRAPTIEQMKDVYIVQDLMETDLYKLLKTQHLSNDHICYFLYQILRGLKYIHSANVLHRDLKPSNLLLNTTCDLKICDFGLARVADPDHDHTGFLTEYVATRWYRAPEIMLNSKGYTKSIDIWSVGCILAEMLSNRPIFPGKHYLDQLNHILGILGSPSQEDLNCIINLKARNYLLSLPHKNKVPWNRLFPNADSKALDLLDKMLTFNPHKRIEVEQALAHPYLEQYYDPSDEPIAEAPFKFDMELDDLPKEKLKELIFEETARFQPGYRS
Summary of the method: (§5)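 T98G exposed to 20 μM for 5−120 min or 24 h, with or without 5 mM NAC. Lysates (Tris/deoxycholate/SDS/IGEPAL with protease and phosphatase inhibitors) immunoblotted with anti-p-ERK, ERK1/2 (1:1000), p-p38, p38; ECL detection; phospho signals normalized to total ERK1/2 or p38. Three experiments.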

T98G [11] = assay: Induction of apoptosis in human T98G cells assessed as cell death at 20 uM after 48 hrs by propidium iodide staining based flow cytometric analysis; format: functional
Summary of the method: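 T98G cells grown in DMEM with 10% heat-inactivated FBS and 2 mM L-glutamine at 37 °C, 5% CO2, then exposed 24–48 h (range 1–50 μM). Percent hypodiploid nuclei counted by flow cytometry, debris gated out. Three experiments in triplicate, mean ± SEM.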

T98G [12] = assay: Induction of apoptosis in human T98G cells assessed as increase in caspase-3 expression level at 20 uM after 24 hrs by Western blot analysis; format: functional, cell-based
Summary of the method: (§6)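 T98G exposed to 20 μM for various times (0−48 h), NAC 5 mM where stated. Total lysates, or digitonin-permeabilized cytosolic and mitochondrial fractions (10000g, 15 min, 4 °C) for cytochrome c, blotted for caspase-3, caspase-9, PARP (1:1000), Bcl-2 (1:500), cytochrome c; β-actin loading control; ECL detection. Three experiments.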

T98G [13] = assay: Induction of apoptosis in human T98G cells assessed as decrease in Bcl-2 expression at 20 uM after 48 hrs by Western blot analysis in presence of 5 mM NAC; format: functional, cell-based; summary of the method: as §6
T98G [14] = assay: Induction of apoptosis in human T98G cells assessed as increase in subG1 population after 24 to 48 hrs by propidium iodide staining based flow cytometric analysis; format: functional, cell-based; summary of the method: as §1
U-87 MG [15] = assay: Induction of cell cycle arrest in human U87MG cells assessed as accumulation at G2/M phase at 1 to 20 uM after 48 hrs by flow cytometric analysis; format: functional, cell-based; conditions: U-87MG ATCC; summary of the method: as §2
[16] = Cytotoxicity against normal human astrocytes assessed as decrease in cell viability after 48 hrs by MTT assay; format: cell-based; conditions: astrocyte; summary of the method: as §3
T98G [17] = assay: Anticancer activity against human T98G cells assessed as decrease in cell viability after 48 hrs by MTT assay; format: functional, cell-based; summary of the method: as §3
T98G [18] = assay: Induction of apoptosis in human T98G cells assessed as decrease in Bcl-2 expression at 20 uM by Western blot analysis; format: functional, cell-based; conditions: TDE = time-dependent effect; summary of the method: as §6
T98G [19] = assay: Induction of apoptosis in human T98G cells assessed as increase in cytosolic cytochrome c release at 20 uM after 8 hrs by Western blot analysis; format: functional, cell-based; summary of the method: as §6
T98G [20] = assay: Induction of cell cycle arrest in human T98G cells assessed as accumulation at S phase at 1 to 20 uM after 48 hrs by flow cytometric analysis; format: functional, cell-based; summary of the method: as §2
T98G [21] = assay: Anticancer activity against human T98G cells assessed as decrease in cell viability at 10 uM after 48 hrs by MTT assay; format: functional, cell-based; summary of the method: as §3
[22] = biological target: MAP kinase p38 (Homo sapiens) (UniProt O15264+Q15759+Q16539+P53778); assay: Induction of p38 phosphorylation in human T98G cells at 20 uM after 30 to 60 mins for 2 hrs by Western blot analysis in presence of 5 mM NAC; format: cell-based; summary of the method: as §5

COc1cc(O)c(CC=C(C)C)c(O)c1C(=O)/C=C/c1ccc(O)cc1 [XANTHOHUMOL]
Activity (U-87 MG [1]): Active
Activity (T98G [2]): Active
Activity (T98G [3]): inactive
Activity (U-87 MG [4]): inactive
Activity (U-87MG ATCC): Active
Activity (T98G [5]): 50%
Activity (T98G [6]): inactive
Activity (T98G [7]): Active
Activity (T98G [8]): inactive
Activity (T98G [9]): inactive
Activity [10]: inactive
Activity (T98G [11]): 40%
Activity (T98G [12]): Active
Activity (T98G [13]): inactive
Activity (T98G [14]): Dose-dependent effect
Activity (U-87 MG [15]): inactive
Activity [16]: Non-toxic
Activity (T98G [17]): Dose-dependent effect
Activity (T98G [18]): tde
Activity (T98G [19]): Active
Activity (T98G [20]): inactive
Activity (T98G [21]): Active
Activity [22]: inactive
